ChEMBL document CHEMBL1155272, “Nucleoside-5'-monophosphates as prodrugs of adenosine A2A receptor agonists activated by ecto-5'-nucleotidase” (J Med Chem, 2009)

Target: T1, 5'-nucleotidase (Rattus norvegicus) (UniProt P21588)
T1 sequence (whole entry): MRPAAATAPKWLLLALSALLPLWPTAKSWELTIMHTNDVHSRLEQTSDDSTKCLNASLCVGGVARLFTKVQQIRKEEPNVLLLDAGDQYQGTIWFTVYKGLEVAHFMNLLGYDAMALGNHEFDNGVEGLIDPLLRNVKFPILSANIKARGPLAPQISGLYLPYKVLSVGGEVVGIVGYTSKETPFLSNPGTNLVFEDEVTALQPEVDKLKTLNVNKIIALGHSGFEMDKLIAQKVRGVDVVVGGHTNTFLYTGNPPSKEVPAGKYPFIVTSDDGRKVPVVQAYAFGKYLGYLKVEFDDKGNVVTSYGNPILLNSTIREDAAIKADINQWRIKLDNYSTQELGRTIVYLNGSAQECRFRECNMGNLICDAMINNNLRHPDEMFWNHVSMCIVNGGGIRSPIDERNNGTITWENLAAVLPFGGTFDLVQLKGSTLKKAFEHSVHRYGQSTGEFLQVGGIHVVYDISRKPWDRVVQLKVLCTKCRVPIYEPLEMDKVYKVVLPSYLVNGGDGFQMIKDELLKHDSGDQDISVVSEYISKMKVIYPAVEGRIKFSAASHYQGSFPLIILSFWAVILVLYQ
Experiment: Activity at rat recombinant ecto-5'-nucleotidase expressed in baculovirus-infected insect Sf9 cells co-transfected with soluble glutathione-S-transferase assessed as compound dephosphorylation by capillary electrophoresis relative to AMP
Set-up: concentration or dose not given beside the values
Summary of the method: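 Purified GST-rat ecto-5'-NT fusion protein (baculovirus/insect cells, glutathione-agarose purified). 500 μM nucleoside monophosphate in 10 mM Hepes pH 7.4, 2 mM MgCl2, 1 mM CaCl2; 37 °C, 20 min; stopped at 99 °C for 5 min. Nucleoside product quantified by capillary electrophoresis (borate pH 9.1, UV 232 nm). Dephosphorylation expressed relative to AMP (100%). Two experiments, triplicate injections.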

Activity	Structure (SMILES)
104%	Nc1nc(SCCC2OCCO2)nc2c1ncn2[C@@H]1O[C@H](COP(=O)(O)O)[C@@H](O)[C@H]1O
28%	Nc1nc(SC2CCCCC2)nc2c1ncn2[C@@H]1O[C@H](COP(=O)(O)O)[C@@H](O)[C@H]1O
0%	C#CCSc1nc(N)c2ncn([C@@H]3O[C@H](COP(=O)(O)O)[C@@H](O)[C@H]3O)c2n1
0%	C=CCSc1nc(N)c2ncn([C@@H]3O[C@H](COP(=O)(O)O)[C@@H](O)[C@H]3O)c2n1
71%	Nc1nc(SCC2CCCCC2)nc2c1ncn2[C@@H]1O[C@H](COP(=O)(O)O)[C@@H](O)[C@H]1O
0%	Nc1nc(SCc2ccccc2)nc2c1ncn2[C@@H]1O[C@H](COP(=O)(O)O)[C@@H](O)[C@H]1O
96%	Nc1nc(SCCC2CCCCC2)nc2c1ncn2[C@@H]1O[C@H](COP(=O)(O)O)[C@@H](O)[C@H]1O
47%	CCCSc1nc(N)c2ncn([C@@H]3O[C@H](COP(=O)(O)O)[C@@H](O)[C@H]3O)c2n1
0%	Nc1nc(SCCc2ccccc2)nc2c1ncn2[C@@H]1O[C@H](COP(=O)(O)O)[C@@H](O)[C@H]1O
67%	Nc1nc(SCCC2COCCO2)nc2c1ncn2[C@@H]1O[C@H](COP(=O)(O)O)[C@@H](O)[C@H]1O (some centres not stated)
71%	Nc1nc(SC2CCCC2)nc2c1ncn2[C@@H]1O[C@H](COP(=O)(O)O)[C@@H](O)[C@H]1O

Structure (SMILES)	Activity
CCCCCCSc1nc(N)c2ncn([C@@H]3O[C@H](COP(=O)(O)O)[C@@H](O)[C@H]3O)c2n1	84%
